According to ChEMBL document CHEMBL3407478, “Development of a series of aryl pyrimidine kynurenine monooxygenase inhibitors as potential therapeutic agents for the treatment of Huntington's disease” (J Med Chem, 2015):
≈ marks a conversion by molar mass, not a printed value.

Columns and labels:
Liver microsome [1] = assay: Intrinsic clearance in human liver microsomes assessed per mg of protein; format: ADME; set-up: unit not given here
Summary of the method: (§1)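 Stability assessed in human, rat and mouse liver microsomes; intrinsic clearance expressed per mg microsomal protein.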

[2] = Permeability from basolateral to apical side in human Caco2 cells; format: ADME, cell-based; conditions: Caco-2, read-out: permeability
[3] = Aqueous solubility of the compound; format: physicochemical
[4] = molecular target: T1, Kynurenine 3-monooxygenase (Rattus norvegicus, UniProt O88867); assay: Inhibition of KMO in rat microglia cells; format: cell-based
T1 sequence (O88867 whole entry): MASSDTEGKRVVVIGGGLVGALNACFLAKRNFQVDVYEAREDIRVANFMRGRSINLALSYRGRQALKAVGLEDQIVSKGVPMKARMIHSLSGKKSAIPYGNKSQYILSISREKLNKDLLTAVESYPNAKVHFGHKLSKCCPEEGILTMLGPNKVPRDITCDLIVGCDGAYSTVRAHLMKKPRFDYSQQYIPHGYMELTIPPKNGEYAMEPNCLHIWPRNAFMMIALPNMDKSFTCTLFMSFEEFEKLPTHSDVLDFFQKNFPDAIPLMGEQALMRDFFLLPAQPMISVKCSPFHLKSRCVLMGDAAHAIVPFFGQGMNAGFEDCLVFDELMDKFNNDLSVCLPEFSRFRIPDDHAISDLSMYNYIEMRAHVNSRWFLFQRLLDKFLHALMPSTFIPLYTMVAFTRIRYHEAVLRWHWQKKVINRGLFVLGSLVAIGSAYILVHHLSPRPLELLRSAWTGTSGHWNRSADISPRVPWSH
Summary of the method: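 Freshly isolated neonatal rat microglial cultures, induced to express KMO by a pro-inflammatory protocol. Exogenous KYN added; conversion to 3-HK monitored by mass spectrometry.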

Liver = assay: Intrinsic clearance in mouse liver microsomes assessed per mg of protein; format: ADME; set-up: unit not given here; summary of the method: as §1
[5] = Permeability from apical to basolateral side in human Caco2 cells; format: ADME, cell-based; conditions: Caco-2, read-out: permeability
[6] = Lipophilicity, log P of the compound at pH 7; format: physicochemical; conditions: buffer
[7] = molecular target: T1, Kynurenine 3-monooxygenase; assay: Inhibition of rat KMO assessed as conversion of kynurenine to 3-hydroxykynurenine by LC-MS/MS analysis
Summary of the method: (§2)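 Mitochondrial fractions from mouse or rat liver tissue used as KMO source. Conversion of kynurenine to 3-hydroxykynurenine quantified by LC-MS/MS; IC50 averaged from triplicate tests.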

Liver microsome [8] = assay: Intrinsic clearance in rat liver microsomes assessed per mg of protein; format: ADME; set-up: unit not given here; summary of the method: as §1
[9] = molecular target: T2, Kynurenine 3-monooxygenase (Homo sapiens, UniProt O15229); assay: Inhibition of human KMO assessed as conversion of kynurenine to 3-hydroxykynurenine by LC-MS/MS analysis
T2 sequence (O15229 whole entry): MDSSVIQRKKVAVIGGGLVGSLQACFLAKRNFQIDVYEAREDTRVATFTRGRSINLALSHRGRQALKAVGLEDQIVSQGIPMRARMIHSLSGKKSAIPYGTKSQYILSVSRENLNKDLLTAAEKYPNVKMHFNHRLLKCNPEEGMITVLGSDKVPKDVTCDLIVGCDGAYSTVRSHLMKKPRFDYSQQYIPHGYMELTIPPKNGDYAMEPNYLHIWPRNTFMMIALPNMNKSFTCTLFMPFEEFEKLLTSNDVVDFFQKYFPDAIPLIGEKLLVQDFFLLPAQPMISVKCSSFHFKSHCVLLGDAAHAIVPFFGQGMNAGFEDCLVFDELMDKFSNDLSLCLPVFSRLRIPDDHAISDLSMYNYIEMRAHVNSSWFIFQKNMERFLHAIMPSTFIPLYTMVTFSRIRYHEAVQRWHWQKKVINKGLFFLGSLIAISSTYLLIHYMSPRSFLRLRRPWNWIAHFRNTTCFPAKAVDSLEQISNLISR

[10] = molecular target: Kynurenine 3-monooxygenase (Mus musculus, UniProt Q91WN4); assay: Inhibition of mouse KMO assessed as conversion of kynurenine to 3-hydroxykynurenine by LC-MS/MS analysis; summary of the method: as §2
Chain of Kynurenine 3-monooxygenase (Mus musculus, UniProt Q91WN4) (Q91WN4 whole entry): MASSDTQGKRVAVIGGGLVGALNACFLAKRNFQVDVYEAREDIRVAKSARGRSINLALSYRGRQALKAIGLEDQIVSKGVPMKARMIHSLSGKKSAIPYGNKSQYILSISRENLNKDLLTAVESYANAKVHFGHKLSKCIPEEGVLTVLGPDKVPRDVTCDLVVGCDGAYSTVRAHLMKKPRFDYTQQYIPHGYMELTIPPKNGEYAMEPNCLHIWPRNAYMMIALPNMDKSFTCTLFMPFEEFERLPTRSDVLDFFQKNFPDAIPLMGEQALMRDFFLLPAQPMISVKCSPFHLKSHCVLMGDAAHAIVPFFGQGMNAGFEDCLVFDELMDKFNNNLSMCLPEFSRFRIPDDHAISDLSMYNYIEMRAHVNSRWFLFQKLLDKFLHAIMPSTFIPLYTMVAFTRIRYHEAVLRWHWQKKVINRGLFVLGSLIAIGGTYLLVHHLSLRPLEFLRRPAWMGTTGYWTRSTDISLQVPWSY

[11] = molecular target: T2, Kynurenine 3-monooxygenase; assay: Inhibition of KMO (unknown origin)
[12] = molecular target: T2, Kynurenine 3-monooxygenase; assay: Inhibition of human KMO transfected in CHO cells assessed as conversion of kynurenine to 3-hydroxykynurenine by LC-MS/MS analysis; format: cell-based
[13] = molecular target: T2, Kynurenine 3-monooxygenase; assay: Inhibition of KMO in human PBMC

Compound: O=C(O)c1cc(-c2ccc(OC(F)(F)F)c(Cl)c2)ncn1
- CLH (Liver microsome [1]): < 0.02
- Papp B→A [2]: 17.1 ×10⁻⁶ cm/s
- solubility [3]: > 1000 µg/mL
- IC50 [4]: > 1000 nM
- CLH (Liver): < 0.02
- Papp A→B [5]: 10.5 ×10⁻⁶ cm/s
- logD [6]: 1.77
- IC50 [7]: 17 nM
- CLH (Liver microsome [8]): < 0.02

Compound: COc1cc(-c2cc(C(=O)O)ncn2)ccc1Cl
- logD [6]: 0.59

Compound: O=C(O)c1cc(-c2ccc(F)c(Cl)c2)ncn1
- logD [6]: 0.41

Compound: O=C(O)c1cc(-c2ccc(Cl)c(F)c2)ncn1
- logD [6]: 0.4

Compound: CC(=O)Nc1cc(-c2ccc(Cl)c(Cl)c2)ncn1
- IC50 [9]: > 10000 nM

Compound: Cc1cccc(-c2cc(C(=O)O)ncn2)c1
- logD [6]: -0.19

Compound: O=C(O)c1cc(-c2ccc(Cl)cc2)ncn1
- logD [6]: -0.11

Compound: Cn1ccn(-c2cc(-c3ccc(Cl)c(Cl)c3)ncn2)c1=O
- IC50 [9]: > 10000 nM

Compound: CS(=O)(=O)Nc1cc(-c2ccc(Cl)c(Cl)c2)ncn1
- IC50 [9]: > 10000 nM

Compound: Clc1ccc(-c2cc(-n3cccn3)ncn2)cc1Cl
- IC50 [9]: > 10000 nM

Compound: Clc1ccc(-c2cc(-n3ccnc3)ncn2)cc1Cl
- IC50 [9]: > 10000 nM

Compound: O=C(O)c1cc(-c2ccc(Cl)cc2F)ncn1
- logD [6]: 0.44

Compound: O=C(O)c1cc(-c2cc(Cl)cc(Cl)c2)ncn1
- logD [6]: 1.15

Compound: O=C(O)c1cc(-c2ccc(F)c(F)c2)ncn1
- Papp B→A [2]: 26 ×10⁻⁶ cm/s
- solubility [3]: > 1000 µg/mL
- IC50 [4]: 86 nM
- IC50 [10]: 1.5 nM
- Papp A→B [5]: 13.6 ×10⁻⁶ cm/s
- logD [6]: -0.45
- IC50 [7]: 2 nM

Compound: CC(C)Oc1ccc(-c2cc(C(=O)O)ncn2)cc1Cl
- CLH (Liver microsome [1]): < 0.02
- Papp B→A [2]: 21.2 ×10⁻⁶ cm/s
- solubility [3]: > 1000 µg/mL
- CLH (Liver): < 0.02
- Papp A→B [5]: 16.5 ×10⁻⁶ cm/s
- logD [6]: 1.28
- CLH (Liver microsome [8]): < 0.02

Compound: O=C(O)c1cc(-c2ccc(F)c(C(F)(F)F)c2)ncn1
- logD [6]: 0.45

Compound: O=C(O)c1cc(-c2ccccc2)ncn1
- logD [6]: -0.98

Compound: O=C(O)c1cc(-c2ccc(C(F)(F)F)c(Cl)c2)ncn1
- logD [6]: 1.35

Compound: O=C(O)c1cc(-c2cccc(Cl)c2)ncn1
- logD [6]: 0.12

Compound: O=C(O)c1cc(-c2cccc(F)c2)ncn1
- logD [6]: -0.8

Compound: O=C(O)c1cc(-c2ccc(OC3CCCCC3)c(Cl)c2)ncn1
- CLH (Liver microsome [1]): < 0.02
- solubility [3]: 500 µg/mL (≈ 1.5 mM)
- CLH (Liver): < 0.02
- CLH (Liver microsome [8]): < 0.02

Compound: O=c1[nH]ccn1-c1cc(-c2ccc(Cl)c(Cl)c2)ncn1
- IC50 [9]: > 10000 nM

Compound: O=C(O)c1cc(-c2ccc(OC3CCC3)c(Cl)c2)ncn1
- CLH (Liver microsome [1]): < 0.02
- solubility [3]: > 1000 µg/mL
- CLH (Liver): < 0.02
- logD [6]: 1.19
- CLH (Liver microsome [8]): < 0.02

Compound: O=C(O)[C@H]1C[C@@H]1C(=O)c1ccc(Cl)c(Cl)c1
- IC50 [11]: 20 nM

Compound: COc1ccc(-c2cc(C(=O)O)ncn2)cc1Cl
- Papp B→A [2]: 31.3 ×10⁻⁶ cm/s
- solubility [3]: > 1000 µg/mL
- Papp A→B [5]: 15.8 ×10⁻⁶ cm/s
- logD [6]: 0.28

Compound: O=C(O)c1cc(-c2ccc(OCC3CC3)c(Cl)c2)ncn1
- CLH (Liver microsome [1]): < 0.02
- solubility [3]: > 1000 µg/mL
- CLH (Liver): < 0.02
- CLH (Liver microsome [8]): < 0.02

Compound: O=C(O)c1cc(-c2ccc(F)cc2F)ncn1
- logD [6]: -0.88

Compound: Cn1nnc(-c2cc(-c3ccc(Cl)c(Cl)c3)ncn2)n1
- IC50 [9]: > 10000 nM

Compound: O=C(O)c1cc(-c2cccc(Cl)c2F)ncn1
- logD [6]: -0.34

Compound: O=C(O)c1cc(-c2ccc(OC3CCCC3)c(Cl)c2)ncn1
- CLH (Liver microsome [1]): < 0.02
- Papp B→A [2]: 16.7 ×10⁻⁶ cm/s
- solubility [3]: > 1000 µg/mL
- CLH (Liver): < 0.02
- Papp A→B [5]: 20.5 ×10⁻⁶ cm/s
- logD [6]: 2.18
- CLH (Liver microsome [8]): < 0.02

Compound: Cc1ccc(-c2cc(C(=O)O)ncn2)cc1F
- logD [6]: -0.33

Compound: O=C(O)c1cc(-c2ccc(Cl)c(Cl)c2)ncn1
- Papp B→A [2]: 32.4 ×10⁻⁶ cm/s
- IC50 [9]: 0.6 nM
- solubility [3]: 740 µg/mL (≈ 2.75 mM)
- IC50 [12]: 33 nM
- IC50 [13]: 72 nM
- IC50 [4]: 105 nM
- IC50 [10]: 6 nM
- Papp A→B [5]: 41.4 ×10⁻⁶ cm/s
- logD [6]: 1.12
- IC50 [7]: 3.2 nM

Compound: O=C(O)c1cc(-c2ccc(OC3COC3)c(Cl)c2)ncn1
- CLH (Liver microsome [1]): < 0.02
- solubility [3]: > 1000 µg/mL
- CLH (Liver): < 0.02
- CLH (Liver microsome [8]): < 0.02

Compound: O=C(O)c1cc(-c2cc(Cl)c3occc3c2)ncn1
- CLH (Liver microsome [1]): < 0.02
- Papp B→A [2]: 41 ×10⁻⁶ cm/s
- solubility [3]: 820 µg/mL (≈ 2.99 mM)
- CLH (Liver): < 0.02
- Papp A→B [5]: 21.9 ×10⁻⁶ cm/s
- logD [6]: 0.85
- CLH (Liver microsome [8]): < 0.02

Compound: O=C(Nc1cc(-c2ccc(Cl)c(Cl)c2)ncn1)c1ccccc1
- IC50 [9]: > 10000 nM

Compound: O=C(O)c1cc(-c2cccc(C(F)(F)F)c2)ncn1
- logD [6]: 0.36

Compound: Cc1ccc(-c2cc(C(=O)O)ncn2)cc1Cl
- Papp B→A [2]: 35.3 ×10⁻⁶ cm/s
- solubility [3]: > 1000 µg/mL
- IC50 [4]: 100 nM
- IC50 [10]: 6.2 nM
- Papp A→B [5]: 24 ×10⁻⁶ cm/s
- logD [6]: 0.8
- IC50 [7]: 4.1 nM
